Shown are actives, neighbours in structure and some others; about 11% of the full set was active somewhere.
D1 allo mod: allosteric modulators of human D1 dopamine receptor; HEK293 D1, CRE-luciferase, dopamine EC30 potentiation; actives deviate in either direction; B-score at 10 µM; 5.9% of 58,000 active; P21728;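 active = luminescence count or its row- and column-corrected plate score outside the 99.7% band of the plate's sample wells, on either side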
M1 agonist: M1 muscarinic receptor agonism; CHO-M1 cells, Fluo-4 calcium fluorescence, agonist mode; stronger effect = higher value; B-score at 10 µM; 3% of 64,000 active; AID 626;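 active = fluorescence rise, raw or as B-score row- and column-corrected plate score, outside the 99.7% band of its plate's samples, either direction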
M1 antag: antagonists of rat M1 muscarinic receptor | P08482 | 3.4% of 64,000 active | CHO-M1 cells, Fluo-4 calcium, ACh EC80 antagonist mode; stronger effect = lower value | B-score at 10 µM | AID 628;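 active = calcium fluorescence response, raw or row-and-column corrected B-score, differing from the plate sample mean either way at a set confidence level, mostly lower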
S1P1 ag-PAM: activates or potentiates agonism at human S1P1 receptor; 0.57% of 56,000 active; S1P1 CRE-bla cells, forskolin, beta-lactamase FRET, potentiator mode; S1P1 agonist co-added at EC20, 2 nM; 100% = saturating reference agonist, 0% = basal; P21453; activation, % at 9.5 µM;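 active = activation above a cutoff set at the mean activation of all tested compounds plus 3 SD, cut at about 54% in these data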;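 also: forskolin at 4 µM as EC80 and the EC20 agonist is SEW2871; 100% = SEW2871 at its EC100 plus forskolin at EC80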
Target sequence (P21453 whole entry, looked up): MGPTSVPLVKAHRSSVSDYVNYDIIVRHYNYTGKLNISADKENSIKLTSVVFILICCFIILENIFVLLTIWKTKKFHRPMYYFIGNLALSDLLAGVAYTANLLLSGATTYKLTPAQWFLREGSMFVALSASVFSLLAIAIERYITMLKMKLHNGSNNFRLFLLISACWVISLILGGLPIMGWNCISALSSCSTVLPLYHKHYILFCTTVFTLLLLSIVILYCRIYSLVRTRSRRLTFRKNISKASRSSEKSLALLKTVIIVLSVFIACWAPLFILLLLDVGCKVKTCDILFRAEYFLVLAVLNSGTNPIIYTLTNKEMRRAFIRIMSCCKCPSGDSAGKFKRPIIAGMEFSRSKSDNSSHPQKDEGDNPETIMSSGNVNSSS
S1P3 ag: agonists of human S1P3 receptor | Q99500 | S1P3 NFAT-BLA reporter cells, agonism, FRET ratio; relative to 1 µM S1P, basal subtracted | activation, % at 4.5 µM | 0.1% of 60,000 active;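 active = activation above the screen-wide mean plus 3 SD, cut at about 4.5% in these data, passing the limit was not always enough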
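Assay system: CHO cells stably expressing human S1P3, Gα16 and NFAT-β-lactamase reporter. Timing: overnight plating, 4 h compound 37 °C, 2 h substrate RT. Signal: β-lactamase FRET emission ratio 460/535 nm. Measure: percent activation versus median 1 µM S1P response, basal-subtracted, per plate. Repeats: primary screen single test, confirmation screen in triplicate.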
An asterisk follows results filed as active; nt = no result given.

SMILES	D1 allo mod	M1 agonist	M1 antag	S1P1 ag-PAM	S1P3 ag
CC(C)(C)n1nc2c(c1NC(=O)c1cccc(C(F)(F)F)c1)CS(=O)C2 (centres undefined)	-0.35	-0.44	-0.57	9	0
Cn1c(=O)c2c(nc(Br)n2CCc2ccccc2)n(C)c1=O	-3.8*	-0.14	-0.75	-10	0
Cc1occc(=O)c1OC(=O)Nc1ccccc1	nt	-1.8	-0.13	-2	-3
Cc1cc(C)n2nc(SCc3cc(=O)n4c(C)cccc4n3)nc2n1	4.3	0.0097	-0.3	nt	nt
CC(/C=C/c1ccccc1)NC(N)=O (centres undefined)	-0.54	0.074	0.21	-30	0
O=C(O)CCN1C(=O)C(=C2CCCCCC2)SC1=S	-0.72	0.0022	-0.029	-3	0
CC(=NCCN1CCNCC1)C1=C(O)CC(C)(C)CC1=O	-0.12	0.31	-0.57	-20	-1
COC(=O)C1=C(C)N=c2s/c(=C/c3ccoc3)c(=O)n2C1c1ccccc1 (centres undefined)	-3.6*	0.16	-0.12	nt	nt
O=C1c2ccccc2C(=O)C1c1ccncc1	-3.5*	-1.3	-1.2	-40	0
CC1CN(c2nc3c(c(=O)n(C)c(=O)n3C)n2Cc2c(Cl)cccc2Cl)CC(C)O1 (centres undefined)	0.69	-0.28	3.2*	7	0
Cc1nn(CC(N)=O)c(=O)c2ccccc12	nt	0.11	-0.36	0	-1
O=C(NCC1COc2ccccc2O1)Nc1ccccc1F (centres undefined)	1	0.35	0.36	-12	-1
CCCCCCn1c(SCC(C)C)nc2c1c(=O)[nH]c(=O)n2C	27*	-0.41	0.85	8	0
Cc1sc(NC(=O)c2ccco2)nc1-c1ccc2c(c1)CC(C)N2C(=O)C1CC1 (centres undefined)	-3.6*	14*	-3.6*	12	0
COc1ccc(C(=O)Nc2cccc(OC)c2)cc1	-3.7*	0.079	-0.14	-33	-1
O=C(O)C1Nc2c(C(=O)N3CCOCC3)cccc2C2C=CCC12 (centres undefined)	2.3	-0.24	1.8*	-15	-1
COc1ccc(N(C(=O)c2ccco2)S(=O)(=O)c2cc(OC)ccc2OC)cc1	-2.2*	0.081	1.9*	nt	-1
CCOC(=O)c1ccc(NC(=O)CSc2nnnn2CCCO)cc1	-1.1	0.033	1.8*	-16	-1
Cn1c(C(=O)NCC2CCCO2)cc2c(=O)n(C)c3ccccc3c21 (centres undefined)	0.79	-1.5	0.67	-18	0
COc1ccc(OC)c(NC(=O)c2ccc(NC(C)=O)cc2)c1	-0.069	-0.025	-1.2	-1	-1
CCC(C)C(NC(=O)c1ccccc1NC(=O)c1ccc(OC)cc1)C(=O)NCc1ccco1 (centres undefined)	-4.7*	1.2	0.15	-2	-1
CCC1Oc2ccc(C)cc2N(CC(=O)NCc2cc(OC)ccc2OC)C1=O (centres undefined)	0	0.29	0.18	16	0
CCc1[nH]nc2c1C(c1cccnc1)C(C#N)=C(N)O2 (centres undefined)	0.7	0.64	0.012	-16	-1
COc1ccc(-n2c(C)c(C(C)=O)c3cc(O)ccc32)cc1	nt	-0.012	0.18	76*	-4
C=CCn1nnnc1SCC(=O)Nc1cccc(OC)c1	0.081	-0.66	11*	nt	0
SMILES	D1 allo mod	M1 agonist	M1 antag	S1P1 ag-PAM	S1P3 ag
c1ccc(-c2cn3nc(-c4ccccc4)sc3n2)cc1	-8.2*	0.27	-0.43	-17	0
CC(=O)c1cccc(NC(=O)NCc2ccccn2)c1	-1.4	3.1*	1.1	nt	-1
CC(=O)Nc1sc2c(c1CN1CCN(c3ccccn3)CC1)CCCC2	-3.3*	-0.3	-0.53	15	-1
CN(C)CCCN1C(=O)C(=O)/C(=C(/O)c2ccc3c(c2)OCO3)C1c1ccccn1 (centres undefined)	-0.58	-1.6	0.051	nt	-1
CCOCCOCN(C#N)c1nc(OC)nc(N(C)C)n1	nt	-0.32	1.3	nt	nt
Cn1nc(C(C)(C)C)cc1C(=O)NCc1ccc(N2CCCC2=O)cc1	nt	1.3	-1.5	56*	-1
CCOC(=O)c1c(C)n(C)c2ccc(OCC(O)Cn3c(C)nc4ccccc43)cc12 (centres undefined)	-0.29	2.1*	-1.4	nt	-1
COCCCNC(=O)c1ccc(CS(=O)(=O)c2ccc(OC)cc2)o1	0.14	0.28	-0.19	-9	-1
COc1ccc(C(c2c(O)ccc3ccccc23)N2CCOCC2)c(OC)c1 (centres undefined)	-0.88	0.22	0.052	110*	-2
CCn1c(SCC(=O)c2cc(OC)ccc2OC)nc2c1c(=O)n(C)c(=O)n2C	4.9*	0.51	0.63	-19	-1
Cc1ccc(-c2nn(C)c(=O)c3ccccc23)cc1S(=O)(=O)NCCN1CCOCC1	3.4	-0.084	-0.52	-16	0
O=c1cc(N2CCN(c3ccccc3F)CC2)[nH]c(=O)n1-c1ccc(Br)cc1	-2.2	-2.6*	0.35	2	-1
CCOC(=O)c1ccc(NC(=O)C2CC2)cc1	-0.49	-0.46	0.95	-16	-1
COC(=O)C1=C(C)N=c2s/c(=C/c3cccs3)c(=O)n2C1c1cccs1 (centres undefined)	-0.46	-2.1	-0.056	19	0
O=CN1CC(=O)N(c2ccccc2)c2c([nH]c3ccccc23)C1	1.9	-0.32	-0.028	-11	-1
O=C(Nc1ccc(N2CCCC2)c(Cl)c1)c1ccc(Br)o1	-1.2	0.37	-0.1	97*	-1
CN(Cc1ccccc1)Cc1c(F)cccc1F	1.7	0.44	-0.041	5	-1
CC1(C)CC(=O)C=C(Nc2ccccc2F)C1	-0.11	0.19	0.11	-10	0
Nc1ccc(C2CCCc3nonc32)c2nonc12 (centres undefined)	-2.8*	nt	nt	11	-1
O=C(NCCc1csc(-c2ccccc2)n1)c1cccs1	-5.1*	0.0023	-0.24	12	-1
CCC(NC(=O)Nc1nnc(C(F)(F)F)s1)(C(F)(F)F)C(F)(F)F	-0.45	0.73	-0.025	112*	-10
CCc1ccc(NC(=O)CSc2nnc(-c3ccccn3)n2C)cc1	-0.04	0.17	-0.089	-18	0
CCCCn1nnnc1SCC(=O)c1ccc(C)c(C)c1	-2.1	-0.21	-0.85	84*	0
Cc1ccccc1OCCCCc1c(C)n[nH]c1C	-1.5	-0.51	-0.92	131*	-2
COCCNC(=O)CN(C(=O)CCC(=O)Nc1nccs1)c1ccccc1OC	0.39	0.0042	-0.03	-16	-1
SMILES	D1 allo mod	M1 agonist	M1 antag	S1P1 ag-PAM	S1P3 ag
O=C(CCOc1ccccc1)Nc1ccc(S(=O)(=O)N2CCCC2)cc1	0.74	1.6	0.1	4	1
COCCN1CN=C(Nc2nc(C)c3ccc(C)cc3n2)NC1	-0.56	0.27	-7.3*	-34	0
C=CCn1c(C)cc(C(=O)CSc2nnc(NCc3ccccc3)s2)c1C	0.035	-0.065	1.9*	24	-1
O=c1cc(CN2CCN(Cc3ccccc3)CC2)c2cc(Cl)ccc2o1	-4.2*	0.39	-0.62	0	-1
COc1ccc(-c2noc(CCC(=O)Nc3cccc(C)c3)n2)cc1	-0.1	-0.16	0.056	10	0
COc1ccccc1S(=O)(=O)Cc1ccc(C(=O)N2CCN(c3ccc(C)cc3)C(C)C2)o1 (centres undefined)	-2.8*	3.3	-1.8	30	-1

Screening data as filed in PubChem.
